Laboratory results: ChEMBL document CHEMBL6182829, “Developing peptide-based fusion inhibitors as an antiviral strategy utilizing coronin 1 as a template” (RSC Med Chem, 2025)
The source made the active and inactive calls. The calls are words filed in the database; no cut-off is given here. Where a SMILES comes first, the peptide text is derived from it.

Tests used:
Lipid bilayer [1] = test: Inhibition of PEG-induced DOPC/DOPE/DOPG/CH (50/30/10/10 mol%) small unilamellar vesicles assessed as content mixing at 1:100 compound: lipid concentration preincubated for 10 mins followed by PEG addition by fluorescence based analysis relative to control
Summary of the method: (§1)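 Content mixing by Tb3+/DPA complex fluorescence. Vesicles loaded with 8 mM TbCl3 or 80 mM DPA, external probe removed by gel filtration. Mixed 1:1 at 200 μM lipid; peptide 2 μM added 10 min before 6% (w/v) PEG, 37 °C. Normalised to co-encapsulated and detergent-treated samples.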

Lipid bilayer [2] = test: Inhibition of interfacial polarity in DOPC/DOPE/DOPG (60/30/10 mol%) small unilamellar vesicles assessed as decrease in interfacial polarity at 2 to 10 uM by TMA-DPH fluorescence analysis; conditions: dose 2-10 µM
Summary of the method: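 Interfacial polarity from TMA-DPH mean fluorescence lifetime in SUVs across peptide concentrations. TCSPC with 340 nm pulsed LED excitation, Ludox for IRF, 10 000 peak counts. Multi-exponential fits with χ2 ≤ 1.2; intensity-averaged lifetime. Run at 37 °C, pH 7.4 TES buffer, 200 μM lipid.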

Influenza A virus H3N2 [3] = test: Antiviral activity against Influenza A virus X-31 (H3N2) infected in human A549 cells assessed as reduction in viral M1 protein expression level incubated for 48 hrs post infection by Western blot analysis; type: functional, organism-based
Summary of the method: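 Cells seeded at 0.25 × 10^6 per well and co-infected with virus–peptide mixtures as in the CPE assay. Lysed in RIPA with protease inhibitor 48 h post-infection, protein by BCA. Run on 12% SDS-PAGE, transferred to PVDF, blocked in 3% milk. Probed with anti-M1 (1:1000) and HRP anti-mouse IgG (1:10 000); β-actin as loading control after stripping.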

Lipid bilayer [4] = test: Reduction of apparent rotational correlation time in DOPC/DOPE/DOPG (60/30/10 mol%) small unilamellar vesicles at 2 to 10 uM by TMA-DPH anisotropy analysis; conditions: dose 2-10 µM
Summary of the method: (§2)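 Apparent rotational correlation time of TMA-DPH from the Perrin equation, combining steady-state anisotropy and mean lifetime with r0 = 0.4. SUVs at 200 μM lipid with varying peptide, in TES/NaCl/CaCl2/EDTA buffer pH 7.4 at 37 °C; at least three measurements.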

Lipid bilayer [5] = test: Reduction of apparent rotational correlation time in DOPC/DOPE/DOPG/CH (50/30/10/10 mol%) small unilamellar vesicles at 2 to 10 uM by TMA-DPH anisotropy analysis; conditions: dose 2-10 µM; summary of the method: as §2
Lipid bilayer [6] = test: Binding affinity to DOPC/DOPE/DOPG/CH (40/30/10/20 mol%) small unilamellar vesicles assessed as membrane organization and dynamic by measuring increase in fluorescence intensity at 1:100 compound: lipid concentration by tryptophan fluorescence based spectrofluorometric analysis
Summary of the method: (§3)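 Tryptophan fluorescence spectra of the peptide recorded in buffer and with SUVs. Lipid:peptide 100:1, total lipid 200 μM, in 10 mM TES, 100 mM NaCl, 1 mM CaCl2, 1 mM EDTA, pH 7.4. At least three independent measurements averaged.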

Lipid bilayer [7] = test: Inhibition of PEG-induced DOPC/DOPE/DOPG/CH (50/30/10/10 mol%) small unilamellar vesicles assessed as content mixing at 1:100 compound: lipid concentration preincubated for 10 mins followed by PEG addition by fluorescence based analysis (reference value: 11.4 +/- 0.4 %); summary of the method: as §1
Lipid bilayer [8] = test: Inhibition of PEG-induced DOPC/DOPE/DOPG/CH (40/30/10/20 mol%) small unilamellar vesicle assessed as content mixing at 1:100 compound: lipid concentration preincubated for 10 mins followed by PEG addition by fluorescence based analysis (reference value: 23.0 +/- 0.9 %); summary of the method: as §1
Lipid bilayer [9] = test: Inhibition of PEG-induced DOPC/DOPE/DOPG/CH (50/30/10/10 mol%) small unilamellar vesicles assessed as content leakage at 1:100 compound: lipid concentration preincubated for 10 mins followed by PEG addition by fluorescence based analysis (reference value: 13.6 +/- 0.5 %)
Summary of the method: (§4)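 Leakage read as loss of fluorescence from vesicles co-encapsulating 8 mM TbCl3 and 80 mM DPA, external probe removed. Lipid 200 μM; peptide 2 μM added 10 min before 6% (w/v) PEG at 37 °C. 100% leakage set with 0.1% (w/v) Triton X-100.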

Lipid bilayer [10] = test: Inhibition of PEG-induced DOPC/DOPE/DOPG/CH (40/30/10/20 mol%) small unilamellar vesicles assessed as lipid mixing at 1:100 compound: lipid concentration preincubated for 10 mins followed by PEG addition by spectrofluorometric analysis (reference value: 92.7 +/- 3.7 %)
Summary of the method: (§5)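 Lipid mixing followed as FRET dilution. Vesicles carrying 0.8 mol% NBD-PE and Rh-PE mixed 1:9 with probe-free vesicles at 200 μM lipid. Peptide 2 μM added 10 min before 6% (w/v) PEG at 37 °C. NBD donor intensity rise recorded over time; TX-100 defines complete mixing.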

Influenza A virus H3N2 [11] = test: Antiviral activity against Influenza A virus X-31 (H3N2) infected in human A549 cells assessed as inhibition of viral infection preincubated for 48 hrs followed by viral infection for 45 mins by MTT assay; type: functional, organism-based; conditions: X-31, A549
Summary of the method: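 A549 or MDCK cells seeded 1.5 × 10^4 per well, grown 24 h. Virus premixed with two-fold serial peptide dilutions in serum-free medium with trypsin (2.5 μg ml-1). Cells infected 45 min at 37 °C, washed, then kept 48 h in medium with 0.1% FBS, 0.3% BSA and trypsin. MTT 4 h, absorbance 570 nm. CPE inhibition normalised to cell and virus controls, dose-response fit for EC50; at least 3 sets.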

Lipid bilayer [12] = test: Inhibition of PEG-induced DOPC/DOPE/DOPG (60/30/10 mol%) small unilamellar vesicles assessed as lipid mixing at 1:100 compound: lipid concentration preincubated for 10 mins followed by PEG addition by spectrofluorometric analysis (reference value: 57.4 +/- 2.2 %); summary of the method: as §5
Lipid bilayer [13] = test: Binding affinity to DOPC/DOPE/DOPG (60/30/10 mol%) small unilamellar vesicles assessed as membrane organization and dynamic by measuring increase in fluorescence intensity at 1:100 compound: lipid concentration by tryptophan fluorescence based spectrofluorometric analysis; summary of the method: as §3
Lipid bilayer [14] = test: Inhibition of PEG-induced DOPC/DOPE/DOPG/CH (50/30/10/10 mol%) small unilamellar vesicles assessed as lipid mixing at 1:100 compound: lipid concentration preincubated for 10 mins followed by PEG addition by spectrofluorometric analysis (reference value: 67.8 +/- 2.7 %); summary of the method: as §5
Lipid bilayer [15] = test: Inhibition of PEG-induced DOPC/DOPE/DOPG/CH (50/30/10/10 mol%) small unilamellar vesicles assessed as increase in lipid mixing at 1:100 compound: lipid concentration preincubated for 10 mins followed by PEG addition by spectrofluorometric analysis relative to control; summary of the method: as §5
Lipid bilayer [16] = test: Inhibition of PEG-induced DOPC/DOPE/DOPG/CH (40/30/10/20 mol%) small unilamellar vesicles assessed as content leakage at 1:100 compound: lipid concentration preincubated for 10 mins followed by PEG addition by spectrofluorometric analysis; summary of the method: as §4

CC[C@H](C)[C@H](NC(=O)[C@H](CC(C)C)NC(=O)[C@H](C)NC(=O)[C@@H](NC(=O)[C@H](Cc1ccccc1)NC(=O)[C@H](CCCCN)NC(=O)[C@@H]1CCCN1C(=O)[C@H](CC(N)=O)NC(=O)[C@@H](NC(=O)[C@H](C)NC(=O)[C@H](CS)NC(=O)[C@H](Cc1ccccc1)NC(=O)CNC(=O)[C@H](CO)NC(=O)[C@H](CC(=O)O)NC(=O)[C@H](Cc1c[nH]c2ccccc12)NC(=O)[C@@H](NC(=O)[C@@H](N)[C@@H](C)O)[C@@H](C)O)C(C)C)C(C)C)C(=O)N[C@@H](CS)C(=O)N[C@@H](CC(=O)O)C(=O)N[C@@H](Cc1c[nH]c2ccccc12)C(=O)N[C@@H](CO)C(=O)NCC(=O)O (H-TTWDSGFCAVNPKFVALICDWSG-OH)
inhibition (Lipid bilayer [1]): 30%
inhibition (Lipid bilayer [2]): Active; Partial Reduction Is Observed
Activity (Influenza A virus H3N2 [3]): Dose-dependent-effect
Activity (Lipid bilayer [4]): Active
Activity (Lipid bilayer [5]): Active
Activity (Lipid bilayer [6]): Active
inhibition (Lipid bilayer [7]): 8.1%
inhibition (Lipid bilayer [8]): 15.5%
inhibition (Lipid bilayer [9]): 8.3%
inhibition (Lipid bilayer [10]): 100%
EC50 (Influenza A virus H3N2 [11]): ~20.4 µM
inhibition (Lipid bilayer [12]): 69%
Activity (Lipid bilayer [13]): Active
inhibition (Lipid bilayer [14]): 72.1%
inhibition (Lipid bilayer [15]): 6%
inhibition (Lipid bilayer [16]): inactive
